Results: publication PMC10354499 (RSC Advances, 2023)

Assays:
[1] = test system: MCF-7 cells; settings: read-out: IC50 (MCF-7); known breast cancer antineoplastic drug; cited from earlier work
[2] = test system: CT-DNA relative to BSA; assay: Relative stability constant ln; settings: natural logarithm of ratio of CT-DNA to BSA binding constants
Procedure, shortened: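 KDNA: CT-DNA (0–8 μM) was titrated against 20 μM test compound in PBS with ~2% (v/v) DMSO final. Mixtures were incubated 10 min and read by UV-vis, with DNA absorbance cancelled in the reference. KDNA was the slope/intercept ratio of [DNA]/(εa−εf) vs [DNA] (Wolfe–Shimer). KBSA: 0–10 μM compound was added to 6 μM BSA in PBS pH 7.2, 10 min at 25 °C, A280 read, Benesi–Hildebrand fit.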

[3] = test system: HEK-293 cells; assay: Selective toxicity, MTT assay in HEK-293 cells; type: cell-based, human; settings: at respective MCF-7 IC50 concentration, 24 hours, MTT
Procedure, shortened: (§1)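 HEK-293 cells were grown in DMEM with 10% FBS, 1% penicillin–streptomycin, 1% L-glutamine and 2.5% HEPES. Cells were seeded at 15 000 cells/well, held 24 h (37 °C, 5% CO2), then exposed to test compound for 24 h. MTT (5 mg mL−1 in PBS) plus medium was added for 4 h, then aspirated, and formazan was dissolved in DMSO. Absorbance was read at 570/690 nm; percentage viability by formula, triplicate.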

[4] = Selective toxicity, MTT assay in HEK-293 cells; type: cell-based, human; settings: human, HEK-293 cells
Procedure, shortened: as §1

SMILES | IC50 [1] [µM] | ln(KDNA/KBSA) [2] | cell viability (HEK-293) [3] [%] | viability at 24 h [4] [%]
CC[C@]1(O)C[C@@H]2CN(CCc3c([nH]c4ccccc34)[C@@](C(=O)OC)(c3cc4c(cc3OC)N(C)[C@H]3[C@@](O)(C(=O)OC)[C@H](OC(C)=O)[C@]5(CC)C=CCN6CC[C@]43[C@@H]65)C2)C1 [Vinoblastine, vinblastine] | 10.2 ± 0.39 | – | – | –
CC1(C)CC(=O)C2=C(C1)Oc1ncnc(Nc3cccc(-[c-]4cccc4)c3)c1C2c1ccccc1F.[Fe+2].c1cc[cH-]c1 (centres unmarked) [Compound 3j, 4-((3-Ferrocenylphenyl)amino)-5-(2-fluorophenyl)-8,8-dimethyl-5,7,8,9-tetrahydro-6H-chromeno[2,3-d]pyrimidin-6-one] | – | highest | 107.43 | –
CC1(C)CC(=O)C2=C(C1)Oc1ncnc(Nc3ccccc3)c1C2c1ccccc1F (centres unmarked) [Compound 3a, 5-(2-Fluorophenyl)-8,8-dimethyl-4-(phenylamino)-5,7,8,9-tetrahydro-6H-chromeno[2,3-d]pyrimidin-6-one] | – | lowest | – | 96.6
